# Test results from ChEMBL document CHEMBL4396897, “Potent 5-Cyano-6-phenyl-pyrimidin-Based Derivatives Targeting DCN1-UBE2M Interaction” (J Med Chem, 2019).
# Activity calls are given as the source filed them. The rule behind the calls is not given here.
# Experiments:
# [1] = target: T1, DCN1-like protein 1 (Homo sapiens, UniProt Q96GG9); test: Binding affinity to N-terminal His6-tagged recombinant human DCN1 expressed in Escherichia coli BL21-AI assessed as reduction in DCN1-FAM-labelled N-terminal acetylated UBE2M (1 to 12 residues) protein-protein interaction after 30 mins by fluorescence polarization competitive binding assay
# [2] = target: T1, DCN1-like protein 1; test: Binding affinity to N-terminal GST tagged recombinant human DCN1 (58 to 259 residues) expressed in Escherichia coli BL21(DE3) assessed as reduction in DCN1-FAM-labelled N-terminal acetylated UBE2M (1 to 21 residues) protein-protein interaction after 30 mins by HTRF assay
# [3] = test system: KYSE-70 cell line; test: Antiproliferative activity against human KYSE-70 after 72 hrs by MTT assay; assay type: functional, cell-based; details: KYSE-70, 72 h
# How it was run: (§1)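 MTT viability assay: cells seeded at 2~5×10^3 per well, exposed to serial dilutions of compound for 72h, then MTT (5 mg/mL in PBS) added for 4h at 37°C. Formazan dissolved in DMSO and read at 490nm. IC50 reported as mean ± SD of three independent experiments.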
# [4] = test system: PC-9; test: Antiproliferative activity against human PC9 by MTT assay; assay type: functional, cell-based; how it was run: as §1
# [5] = test system: SMMC-7721; test: Antiproliferative activity against human SMMC7721 after 72 hrs by MTT assay; assay type: functional, cell-based; details: SMMC-7721, 72 h; how it was run: as §1
# [6] = test system: PC-3; test: Antiproliferative activity against human PC3 after 72 hrs by MTT assay; assay type: functional, cell-based; details: PC-3, 72 h; how it was run: as §1
# [7] = test system: MCF7; test: Antiproliferative activity against human MCF7 after 72 hrs by MTT assay; assay type: functional, cell-based; details: MCF7, 72 h; how it was run: as §1
# [8] = target: DCN1-like protein 1/NEDD8-conjugating enzyme Ubc12 (Homo sapiens) (UniProt Q96GG9+P61081); test: Inhibition of DCN1-UBE2M protein-protein interaction in human NCI-H1975 cells assessed as stabilization of DCN1 at 10 uM incubated for 5 hrs at 53 degC by cellular thermal shift assay; assay type: cell-based
# How it was run: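 H1975 cells exposed to 10µM compound or 1‰ DMSO for 3-5h (5h in legend), collected, aliquoted and heated 10 min across 43–61°C. Cells lysed by three liquid-nitrogen freeze-thaw cycles and centrifuged at 12,000×g for 20 min. Soluble DCN1 in supernatant quantified by Western blot band intensity; at least three experiments.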
# T1 sequence (Q96GG9 whole entry, the tested form may be a part): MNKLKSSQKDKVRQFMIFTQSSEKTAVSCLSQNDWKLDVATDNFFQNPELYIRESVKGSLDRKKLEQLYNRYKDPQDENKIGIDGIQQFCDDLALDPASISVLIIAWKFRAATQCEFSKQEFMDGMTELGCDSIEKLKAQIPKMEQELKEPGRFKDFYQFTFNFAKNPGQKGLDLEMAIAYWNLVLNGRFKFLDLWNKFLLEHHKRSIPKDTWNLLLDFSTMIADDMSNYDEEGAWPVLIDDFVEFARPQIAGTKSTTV
# DCN1-like protein 1/NEDD8-conjugating enzyme Ubc12 (Homo sapiens), sequence (P61081 whole entry, looked up): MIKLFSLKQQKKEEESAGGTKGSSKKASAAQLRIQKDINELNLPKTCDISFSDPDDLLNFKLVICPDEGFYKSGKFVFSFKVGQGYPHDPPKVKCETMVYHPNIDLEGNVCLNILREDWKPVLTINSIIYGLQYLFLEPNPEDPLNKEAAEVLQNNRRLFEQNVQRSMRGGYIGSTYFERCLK
# DCN1-like protein 1/NEDD8-conjugating enzyme Ubc12 (Homo sapiens), sequence (Q96GG9 whole entry, looked up): as the sequence (Q96GG9 whole entry, the tested form may be a part) above
IC50 [1],IC50 [2],IC50 [4],IC50 [5],IC50 [6],IC50 [7],inhibition [8],Structure (SMILES),IC50 [3]
> 20 µM,> 10 µM,,,,,,C#CCSc1nc(Sc2nnnn2C)c(C#N)c(-c2c[nH]c3ccccc23)n1,
> 10 µM,> 5 µM,,,,,,C#CCSc1nc(-c2cc(OC)c(OC)c(OC)c2)c(C#N)c(N2CCCCC2)n1,
1.48 µM,1.06 µM,,,,,,C#CCSc1nc(Sc2nccs2)c(C#N)c(-c2ccncc2)n1,
> 10 µM,> 10 µM,,,,,,CCCSc1nc(Sc2nccs2)c(C#N)c(-c2ccc(Cl)cc2)n1,
> 10 µM,> 10 µM,,,,,,C#CCSc1nc(Nc2cccc(C(F)(F)F)c2)c(C#N)c(-c2cc(OC)c(OC)c(OC)c2)n1,
1.25 µM,0.82 µM,,,,,,C#CCSc1nc(Sc2nnnn2C)c(C#N)c(-c2ccc3oc(=O)ccc3c2)n1,
1.09 µM,0.369 µM,,,,,,C#CCSc1nc(Sc2nnnn2C)c(C#N)c(-c2ccc(C(C)C)cc2)n1,
> 20 µM,> 10 µM,,,,,,C#CCSc1nc(Sc2nnnn2C)c(C#N)c(-c2ccc[nH]2)n1,
0.0366 µM,0.096 µM,4.13 µM,6.04 µM,3.62 µM,3.23 µM,,C#CCSc1nc(Sc2nccs2)c(C#N)c(-c2ccc(Cl)cc2)n1,5.35 µM
> 20 µM,> 10 µM,,,,,,C#CCSc1nc(Sc2nnnn2C)c(C#N)c(-c2cccs2)n1,
> 10 µM,> 10 µM,,,,,,C#CCSc1nc(Nc2ccc(OC)cc2)c(C#N)c(-c2cc(OC)c(OC)c(OC)c2)n1,
> 10 µM,> 10 µM,> 20 µM,> 20 µM,> 20 µM,> 20 µM,,C#CCSc1nc(Sc2nc(C)c(C)s2)c(C#N)c(-c2cc(OC)c(OC)c(OC)c2)n1,> 20 µM
0.0785 µM,0.102 µM,,,,,,C#CCSc1nc(Sc2nnnn2C)c(C#N)c(-c2ccc(Cl)cc2)n1,
0.063 µM,0.112 µM,,,,,,C#CCSc1nc(Sc2nccs2)c(C#N)c(-c2ccc(Cl)c(Cl)c2)n1,
1.22 µM,> 5 µM,> 20 µM,> 20 µM,> 20 µM,> 20 µM,,C#CCSc1nc(Sc2nc[nH]n2)c(C#N)c(-c2cc(OC)c(OC)c(OC)c2)n1,> 20 µM
0.666 µM,0.815 µM,,,,,,C#CCSc1nc(Sc2nnnn2CCN(C)C)c(C#N)c(-c2ccc3oc(=O)ccc3c2)n1,
0.36 µM,0.25 µM,,,,,,C#CCSc1nc(Sc2nnnn2C)c(C#N)c(-c2cc(OC)c(OC)c(OC)c2)n1,
0.109 µM,0.12 µM,,,,,,C#CCSc1nc(Sc2nnnn2CCN(C)C)c(C#N)c(-c2ccc(C)cc2)n1,
,,5.59 µM,16.2 µM,25.3 µM,10.2 µM,,C=CC(=O)Nc1ccccc1CN(C(=O)Nc1cccc(C(F)(F)F)c1)C1CCN(C(C)CCC)CC1 (centres undefined),17.9 µM
> 10 µM,> 2.5 µM,> 20 µM,> 20 µM,> 10 µM,> 10 µM,,C#CCSc1nc(Sc2ccccn2)c(C#N)c(-c2cc(OC)c(OC)c(OC)c2)n1,> 10 µM
0.196 µM,0.066 µM,,,,,,C#CCSc1nc(Sc2ccc(N)s2)c(C#N)c(-c2cc(OC)c(OC)c(OC)c2)n1,
0.591 µM,0.199 µM,,,,,,C#CCSc1nc(Sc2nnnn2CCN(C)C)c(C#N)c(-c2cc(OC)c(OC)c(OC)c2)n1,
0.552 µM,0.189 µM,12.1 µM,3.99 µM,8.53 µM,11.6 µM,,C#CCSc1nc(Sc2nccs2)c(C#N)c(-c2ccc(Br)cc2)n1,10.9 µM

IC50 [1],IC50 [2],IC50 [4],IC50 [5],IC50 [6],IC50 [7],inhibition [8],Structure (SMILES),IC50 [3]
> 10 µM,> 10 µM,,,,,,C#CCSc1nc(Nc2nnnn2C)c(C#N)c(-c2cc(OC)c(OC)c(OC)c2)n1,
> 10 µM,> 5 µM,,,,,,C#CCSc1nc(-c2cc(OC)c(OC)c(OC)c2)c(C#N)c(N2CCSCC2)n1,
0.362 µM,0.14 µM,,,,,,C#CCSc1nc(Sc2nccs2)c(C#N)c(-c2cccc(Cl)c2)n1,
0.789 µM,0.202 µM,,,,,,C#CCSc1nc(Sc2nccs2)c(C#N)c(-c2ccc3oc(=O)ccc3c2)n1,
> 10 µM,> 2.5 µM,,,,,,C#CCSc1nc(Sc2nccn2C)c(C#N)c(-c2cc(OC)c(OC)c(OC)c2)n1,
> 10 µM,> 10 µM,,,,,,C=CCSc1nc(Sc2nccs2)c(C#N)c(-c2ccc(Cl)cc2)n1,
3.15 µM,1.02 µM,,,,,,C#CCSc1nc(Sc2nnnn2C)c(C#N)c(-c2cccc(OC)c2)n1,
0.943 µM,0.339 µM,,,,,,C#CCSc1nc(Sc2nnnn2C)c(C#N)c(-c2ccc(Cl)c(Cl)c2)n1,
0.141 µM,0.077 µM,,,,,,C#CCSc1nc(Sc2nccs2)c(C#N)c(-c2cc(OC)c(OC)c(OC)c2)n1,
0.0635 µM,0.123 µM,5.3 µM,7.34 µM,7.17 µM,6.18 µM,,C#CCSc1nc(Sc2nnnn2CCN(C)C)c(C#N)c(-c2ccc(Cl)cc2)n1,6.56 µM
> 10 µM,> 5 µM,,,,,,C#CCSc1nc(-c2cc(OC)c(OC)c(OC)c2)c(C#N)c(N2CCNCC2)n1,
> 10 µM,> 10 µM,,,,,,C#CCSc1nc(-c2cc(OC)c(OC)c(OC)c2)c(C#N)c(N2CCOCC2)n1,
0.106 µM,0.38 µM,6.48 µM,8.64 µM,3.54 µM,4.12 µM,,C#CCSc1nc(Sc2nnnn2CCN(C)C)c(C#N)c(-c2cccc(Cl)c2)n1,5.32 µM
> 10 µM,> 5 µM,> 20 µM,> 20 µM,> 20 µM,> 20 µM,,C#CCSc1nc(Sc2nc3ccccc3s2)c(C#N)c(-c2cc(OC)c(OC)c(OC)c2)n1,> 20 µM
0.153 µM,0.134 µM,,,,,,C#CCSc1nc(Sc2nnc(C)s2)c(C#N)c(-c2cc(OC)c(OC)c(OC)c2)n1,
0.821 µM,0.107 µM,,,,,,C#CCSc1nc(Sc2nnc(N)s2)c(C#N)c(-c2cc(OC)c(OC)c(OC)c2)n1,
> 10 µM,> 10 µM,> 20 µM,> 20 µM,> 20 µM,> 20 µM,inactive,C#CCSc1nc(Sc2nc(C)cs2)c(C#N)c(-c2cc(OC)c(OC)c(OC)c2)n1,> 20 µM
> 20 µM,> 20 µM,,,,,,C#CCSc1nc(Sc2nnnn2C)c(C#N)c(-c2ccccc2)n1,
0.644 µM,0.291 µM,,,,,,C#CCSc1nc(Sc2nnnn2C)c(C#N)c(-c2cccc(Cl)c2)n1,
0.391 µM,0.172 µM,,,,,,C#CCSc1nc(Sc2nnnn2CCN(C)C)c(C#N)c(-c2ccc(Cl)c(Cl)c2)n1,
> 10 µM,> 10 µM,,,,,,N#Cc1c(Sc2nccs2)nc(SCc2cn(Cc3ccccc3)nn2)nc1-c1ccc(Cl)cc1,
> 20 µM,> 10 µM,> 20 µM,> 20 µM,> 20 µM,> 20 µM,,C#CCSc1nc(Sc2nccs2)c(C#N)c(-c2ccc[nH]2)n1,> 20 µM
